Experimental data published in ChEMBL document CHEMBL4680311, “Synthesis, characterization, in vitro SAR study, and preliminary in vivo toxicity evaluation of naphthylmethyl substituted bis-imidazolium salts” (Bioorg Med Chem, 2021).

Assays:
HOP-62 [1] = test: Antiproliferative activity against human HOP-62 cells assessed as cell growth at 10 uM incubated for 48 hrs by sulforhodamine B assay relative to control; type: functional; settings: read-out: Activity
Procedure, shortened: (§1)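 NCI DTP NCI-60 one-dose screen on the NSCLC panel. Cells were seeded at densities set by doubling rate and incubated 24 h. They were then exposed to a single 10 μM dose for 48 h. Each value is a growth percentage relative to the initial cell population: positive means net growth, negative means net cell kill.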

NCI-H460 [2] = test: Cytotoxicity against human NCI-H460 cells assessed as cell growth inhibition measured after 72 hrs by MTT assay; type: functional, cell-based; settings: NCI-H460, 72 h
Procedure, shortened: (§2)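 Cells kept in RPMI 1640 with 10% FBS at 37 °C, 5% CO₂, passaged every 2–3 days; grown to confluence, seeded at 5,000–7,000 cells/well depending on line, incubated 24 h. Compounds dissolved in 1% DMSO, diluted in medium to 1, 4, 16, 32 μM (6 replicates each), 72 h exposure. MTT 3–4 h, medium aspirated, DMSO added, 15 min, OD 540 nm; IC50 relative to untreated cells.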

EKVX [3] = test: Antiproliferative activity against human EKVX cells assessed as cell growth at 10 uM incubated for 48 hrs by sulforhodamine B assay relative to control; type: functional; settings: read-out: Activity; procedure, shortened: as §1
NCI-H460 [4] = test: Growth inhibition of human NCI-H460 cells incubated for 48 hrs by sulforhodamine B assay; type: functional
Procedure, shortened: (§3)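 NCI DTP NCI-60 five-dose screen, same procedure as the one-dose assay: 24 h preincubation, then 48 h exposure. Five tenfold-spaced concentrations were used, from 100 μM to 10 nM or from 25 μM to 2.5 nM depending on compound. GI50, TGI and LC50 were read from growth-percentage curves relative to control cells.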

NCI-H23 [5] = test: Growth inhibition of human NCI-H23 cells incubated for 48 hrs by sulforhodamine B assay; type: functional; procedure, shortened: as §3
A549 [6] = test: Cytotoxicity against human A549 cells assessed as cell growth inhibition measured after 72 hrs by MTT assay; type: functional, cell-based; settings: A549, 72 h; procedure, shortened: as §2
HOP-92 [7] = test: Growth inhibition of human HOP-92 cells incubated for 48 hrs by sulforhodamine B assay; type: functional; procedure, shortened: as §3
NCI-H322M [8] = test: Antiproliferative activity against human NCI-H322M cells assessed as cell growth at 10 uM incubated for 48 hrs by sulforhodamine B assay relative to control; type: functional; settings: read-out: Activity; procedure, shortened: as §1
NCI-H226 [9] = test: Growth inhibition of human NCI-H226 cells incubated for 48 hrs by sulforhodamine B assay; type: functional; procedure, shortened: as §3
A549 [10] = test: Antiproliferative activity against human A549/ATCC cells assessed as cell growth at 10 uM incubated for 48 hrs by sulforhodamine B assay relative to control; type: functional; settings: read-out: Activity; procedure, shortened: as §1
HOP-92 [11] = test: Antiproliferative activity against human HOP-92 cells assessed as cell growth at 10 uM incubated for 48 hrs by sulforhodamine B assay relative to control; type: functional; settings: read-out: Activity; procedure, shortened: as §1
NCI-H23 [12] = test: Antiproliferative activity against human NCI-H23 cells assessed as cell growth at 10 uM incubated for 48 hrs by sulforhodamine B assay relative to control; type: functional; settings: read-out: Activity; procedure, shortened: as §1
NCI-H522 [13] = test: Growth inhibition of human NCI-H522 cells incubated for 48 hrs by sulforhodamine B assay; type: functional; settings: for CC50: read-out: LC50 (the source's name); procedure, shortened: as §3
HOP-62 [14] = test: Growth inhibition of human HOP-62 cells incubated for 48 hrs by sulforhodamine B assay; type: functional; procedure, shortened: as §3
NCI-H226 [15] = test: Antiproliferative activity against human NCI-H226 cells assessed as cell growth at 10 uM incubated for 48 hrs by sulforhodamine B assay relative to control; type: functional; settings: read-out: Activity; procedure, shortened: as §1
NCI-H322M [16] = test: Growth inhibition of human NCI-H322M cells incubated for 48 hrs by sulforhodamine B assay; type: functional; procedure, shortened: as §3
EKVX [17] = test: Growth inhibition of human EKVX cells incubated for 48 hrs by sulforhodamine B assay; type: functional; procedure, shortened: as §3
A549 [18] = test: Growth inhibition of human A549/ATCC cells incubated for 48 hrs by sulforhodamine B assay; type: functional; settings: for CC50: read-out: LC50 (the source's name); procedure, shortened: as §3
NCI-H1975 = test: Cytotoxicity against human NCI-H1975 cells assessed as cell growth inhibition measured after 72 hrs by MTT assay; type: functional, cell-based; settings: NCI-H1975, 72 h; procedure, shortened: as §2
HCC827 = test: Cytotoxicity against human HCC827 cells assessed as cell growth inhibition measured after 72 hrs by MTT assay; type: functional, cell-based; settings: HCC827, 72 h; procedure, shortened: as §2
NCI-H460 [19] = test: Antiproliferative activity against human NCI-H460 cells assessed as cell growth at 10 uM incubated for 48 hrs by sulforhodamine B assay relative to control; type: functional; settings: read-out: Activity; procedure, shortened: as §1
NCI-H522 [20] = test: Antiproliferative activity against human NCI-H522 cells assessed as cell growth at 10 uM incubated for 48 hrs by sulforhodamine B assay relative to control; type: functional; settings: read-out: Activity; procedure, shortened: as §1
[21] = Toxicity in C57BL/6 mouse assessed as body weight gain at 20 mg/kg, ip administered on day 0, 7, 14 and 29; type: organism-based; settings: in vivo, 96 h, time 4 day
Procedure, shortened: (§4)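 Male C57BL/6 mice, eight weeks old, acclimated 5 days, 3 per cage, 12 h light/dark, food and water ad libitum. IP injection of 100 μL of a 4 mg/mL solution in 20% 2-HPβCD sterile PBS (~20 mg/kg assuming 20 g mouse) on days 0, 7, 14, 29. Vehicle mice got 2-HPβCD on days 0, 7, 14, 21, 25, 29. Weighed and observed daily; sacrificed day 29.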

[22] = Toxicity in C57BL/6 mouse assessed as body weight loss at 20 mg/kg, ip administered on day 0, 7, 14 and 29 relative to control; type: organism-based; settings: in vivo, 96 h, time 4 day
Procedure, shortened: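 Male C57BL/6 mice, 8 weeks old, acclimated 5 days, 12 h light/dark, 3 per cage, n = 3. Mice got 100 μL of 4 mg/mL drug in 20% 2-HPβCD in sterile PBS, about 20 mg/kg assuming 20 g, IP on days 0, 7, 14 and 29 (1 h before sacrifice). Vehicle mice were dosed IP on days 0, 7, 14, 21, 25 and 29. Weight and behaviour were checked daily; sacrifice was on day 29.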

[23] = Toxicity in C57BL/6 mouse assessed as body weight loss measured on day 6 at 20 mg/kg, ip administered on day 0, 7, 14 and 29; settings: in vivo
[24] = Toxicity in C57BL/6 mouse assessed as body weight loss recovery measured after second and third injection at 20 mg/kg, ip administered on day 0, 7, 14 and 29 relative to control; type: organism-based; settings: in vivo, 96 h, time 4 day; procedure, shortened: as §4

c1ccc2cc(Cn3cc[n+](CCCCCCCCCCCCn4cc[n+](Cc5ccc6ccccc6c5)c4)c3)ccc2c1
growth at 10 µM (HOP-62 [1]): -58% | IC50 (NCI-H460 [2]): < 1 µM | growth at 10 µM (EKVX [3]): -62.6% | GI50 (NCI-H460 [4]): 0.814 µM | LC50 (concentration giving 50% net cell kill) (NCI-H460 [4]): 14.6 µM | TGI (NCI-H460 [4]): 2.96 µM | GI50 (NCI-H23 [5]): 0.722 µM | LC50 (NCI-H23 [5]): 11.2 µM | IC50 (A549 [6]): < 1 µM | GI50 (HOP-92 [7]): 0.5 µM | LC50 (concentration giving 50% net cell kill) (HOP-92 [7]): 7.29 µM | growth at 10 µM (NCI-H322M [8]): -18.4% | GI50 (NCI-H226 [9]): 0.984 µM | LC50 (NCI-H226 [9]): > 25 µM | TGI (NCI-H226 [9]): 5.52 µM | growth at 10 µM (A549 [10]): -74.2% | growth at 10 µM (HOP-92 [11]): -68.2% | growth at 10 µM (NCI-H23 [12]): -80.3% | GI50 (NCI-H522 [13]): 0.47 µM | CC50 (NCI-H522 [13]): 9.89 µM | GI50 (HOP-62 [14]): 0.815 µM | LC50 (concentration giving 50% net cell kill) (HOP-62 [14]): 12.2 µM | growth at 10 µM (NCI-H226 [15]): -42.1% | GI50 (NCI-H322M [16]): 0.859 µM | LC50 (concentration giving 50% net cell kill) (NCI-H322M [16]): 10.4 µM | TGI (NCI-H322M [16]): 3.9 µM | GI50 (EKVX [17]): 0.893 µM | LC50 (EKVX [17]): 20.8 µM | GI50 (A549 [18]): 0.744 µM | CC50 (A549 [18]): 14.2 µM | IC50 (NCI-H1975): < 1 µM | IC50 (HCC827): 4 µM

c1ccc2cc(Cn3cc[n+](CCCCn4cc[n+](Cc5ccc6ccccc6c5)c4)c3)ccc2c1
growth at 10 µM (HOP-62 [1]): 54.8% | IC50 (NCI-H460 [2]): 4 µM | growth at 10 µM (EKVX [3]): 58.1% | IC50 (A549 [6]): 4 µM | growth at 10 µM (NCI-H322M [8]): 90% | growth at 10 µM (NCI-H460 [19]): 38.2% | growth at 10 µM (A549 [10]): 49.3% | growth at 10 µM (HOP-92 [11]): 68.4% | growth at 10 µM (NCI-H23 [12]): 44% | growth at 10 µM (NCI-H522 [20]): 43.4% | growth at 10 µM (NCI-H226 [15]): 82% | IC50 (NCI-H1975): 11 µM | IC50 (HCC827): 13 µM

[Br-].[Br-].c1ccc2cc(Cn3cc[n+](CCCCCCCCCCn4cc[n+](Cc5ccc6ccccc6c5)c4)c3)ccc2c1
growth at 10 µM (HOP-62 [1]): -4.86% | IC50 (NCI-H460 [2]): < 1 µM | growth at 10 µM (EKVX [3]): 13.7% | GI50 (NCI-H460 [4]): 0.376 µM | LC50 (concentration giving 50% net cell kill) (NCI-H460 [4]): 45.9 µM | TGI (NCI-H460 [4]): 10.1 µM | GI50 (NCI-H23 [5]): 0.445 µM | LC50 (NCI-H23 [5]): 39.9 µM | IC50 (A549 [6]): < 1 µM | GI50 (HOP-92 [7]): 0.396 µM | LC50 (concentration giving 50% net cell kill) (HOP-92 [7]): 15.2 µM | Activity [21]: Toxic | growth at 10 µM (NCI-H322M [8]): 34.5% | growth at 10 µM (NCI-H460 [19]): 11% | GI50 (NCI-H226 [9]): 0.918 µM | LC50 (NCI-H226 [9]): > 100 µM | TGI (NCI-H226 [9]): 13.6 µM | Activity [22]: 4% | body weight loss at 96 h [23]: 10% | growth at 10 µM (A549 [10]): 18.6% | growth at 10 µM (HOP-92 [11]): -23.6% | Activity [24]: Toxic | growth at 10 µM (NCI-H23 [12]): 5.67% | GI50 (NCI-H522 [13]): 0.436 µM | CC50 (NCI-H522 [13]): 5.95 µM | GI50 (HOP-62 [14]): 1.09 µM | LC50 (concentration giving 50% net cell kill) (HOP-62 [14]): 44.5 µM | growth at 10 µM (NCI-H226 [15]): 39.5% | GI50 (NCI-H322M [16]): 3.55 µM | LC50 (concentration giving 50% net cell kill) (NCI-H322M [16]): 48.1 µM | TGI (NCI-H322M [16]): 18.4 µM | GI50 (EKVX [17]): 0.442 µM | LC50 (EKVX [17]): 58.4 µM | CC50 (A549 [18]): 50.3 µM | IC50 (NCI-H1975): 2 µM | IC50 (HCC827): 7 µM
